In the library only some 2.4% were active in any assay of this set; here they are far more common.
SIAE inh = inhibitors of human sialic acid acetylesterase SIAE; Q9HAT2; SIAE FP-Rh probe binding, fluorescence polarization; inhibition, % at 9.66 µM; 370,000 tested, 0.69% active;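 active = inhibition above a cutoff: mean of compounds within the control limits plus 3 SD of those, cut at about 17% in these data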
Target sequence (Q9HAT2 whole entry, looked up): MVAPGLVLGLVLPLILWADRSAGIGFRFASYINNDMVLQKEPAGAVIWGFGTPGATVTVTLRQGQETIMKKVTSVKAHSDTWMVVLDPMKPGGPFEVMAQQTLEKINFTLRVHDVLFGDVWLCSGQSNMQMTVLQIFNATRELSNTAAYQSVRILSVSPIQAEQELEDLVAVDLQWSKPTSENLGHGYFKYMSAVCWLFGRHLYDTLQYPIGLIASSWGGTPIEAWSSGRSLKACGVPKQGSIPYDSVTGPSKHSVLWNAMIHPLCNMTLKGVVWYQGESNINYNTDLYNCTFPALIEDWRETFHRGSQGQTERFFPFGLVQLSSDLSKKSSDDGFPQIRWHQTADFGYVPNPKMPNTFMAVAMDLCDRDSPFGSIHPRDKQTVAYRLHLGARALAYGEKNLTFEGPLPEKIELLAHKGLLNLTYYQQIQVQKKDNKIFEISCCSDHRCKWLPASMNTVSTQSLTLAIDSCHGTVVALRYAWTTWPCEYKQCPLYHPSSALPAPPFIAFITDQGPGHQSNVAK
JMJD2C inh = human JMJD2C demethylase inhibition; Q9H3R0; GST-JMJD2C(1-420) H3K9me3 demethylation, DELFIA europium; inhibition, % at 2.35 µM; 330,000 tested, 0.069% active;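 active = more than half of a compound's replicate wells show inhibition beyond 50%, single wells judged on their own value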;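 also: signal counts dimethyl H3K9 product captured on neutravidin plate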
PRMT1 inh = inhibitors of human PRMT1; Q99873; AID 652257; 370,000 tested, 1.3% active; recombinant PRMT1, activity-based probe fluorescence polarization; inhibition, % at 2.79 µM;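 active = inhibition above about 21% made by adding two undisclosed values, limit read from the data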
HTRA1 inh = blocks human HTRA1 serine peptidase; Q92743; recombinant HTRA1, FP-rhodamine activity-based probe, fluorescence polarization; inhibition, % at 5.96 µM; 340,000 tested, 0.5% active; in the data active = inhibition above about 36%
mABHD4 FP = inhibitors of mouse ABHD4; Q8VD66; purified mABHD4, FP-Rh probe fluorescence polarization; inhibition, % at 8.92 µM; 370,000 tested, 0.54% active;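 active = inhibition exceeding the mean over every tested compound plus 3 SD, cut at about 30% in these data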
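Test system: mABHD4 protein | Buffer or medium: HEPES pH 7.0 buffer, 150 mM NaCl, 0.01% Pluronic F-127 | Probe or stimulus: FP-Rh fluorescent activity-based probe, added after compound pre-incubation | Timing: Pre-incubation 45 min, probe exposure 60 min, at 25 °C | Technique: Fluorescence polarization, excitation 525 nm, emission 598 nm, BODIPY TMR filters | Repeats: Single well per compound (singlicate)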
Each line names hits and unclear results; the compound was inactive in the other large screens.

CCN1CCN(C2=C(NS(=O)(=O)c3ccc(Br)cc3)C(=O)c3ccccc3C2=O)CC1	PRMT1 inh 22
CCN(CC)C1CC(=O)N(c2ccc(Br)cc2)C1=O (stereo not drawn)	PRMT1 inh 46
CC(C)CN1C(=O)[C@@]2(CC(=O)N(C)C2c2ccccc2)c2cc(-n3cc(-c4ccccc4)nn3)ccc21 (stereo partly drawn)	none (no result: JMJD2C inh, HTRA1 inh)
CCCCCC[C@@H](CN(CCCC)S(C)(=O)=O)c1ccccc1	none (no result: JMJD2C inh, HTRA1 inh)
CCC1CCc2c(sc(NC(=O)c3cnccn3)c2C(N)=O)C1 (stereo not drawn)	PRMT1 inh 24
CC(C)(C)n1ncc2c(=O)n(CC(=O)c3ccc(Cl)cc3)cnc21	none
CCN(C[C@H]1N[C@@](Cc2ccccc2)(C(=O)OC)[C@H]2C(=O)N(Cc3ccccc3)C(=O)[C@@H]12)S(=O)(=O)c1ccccc1	JMJD2C inh 61
CCCCCCSc1ccc([C@H]2N[C@@](CC(C)C)(C(=O)OC)[C@H]3C(=O)N(C)C(=O)[C@@H]23)cc1OC	none
Cc1ccc2sc(C)[n+](CCCS(=O)(=O)[O-])c2c1	PRMT1 inh 38
O=C(CCc1ccc(S(=O)(=O)NCc2ccccc2)cc1)NCc1ccc2c(c1)OCO2	JMJD2C inh 52
O=[N+]([O-])c1ccc(S(=O)Cc2ccccc2)c([N+](=O)[O-])c1 (stereo not drawn)	PRMT1 inh 38 (no result: JMJD2C inh)
O=C(NCc1ccccc1)c1nc(S(=O)(=O)Cc2ccccc2)ncc1Cl	PRMT1 inh 23
O=c1oc2ccc(NS(=O)(=O)c3cccc4cccnc34)cc2s1	PRMT1 inh 77
CCOC(=O)c1cc2n(c1/N=C/N(C)C)-c1ccccc1C2=O	PRMT1 inh 23
CCN(C[C@H]1N[C@@](C)(C(=O)OC)[C@H]2C(=O)N(C)C(=O)[C@@H]12)C(=O)Nc1ccc(C)cc1	JMJD2C inh 52
Cc1c(C2(O)CCCCC2)[nH]c2ncccc12	none
Cc1ccc(P(=O)(CSC(=N)N)c2ccc(C)cc2)cc1	PRMT1 inh 70
COc1ccc2[nH]c(C(=O)N/N=C/c3ccc(O)cc3O)cc2c1	SIAE inh 25
CCCCNC(=O)C[C@H]1C[C@@]2(C(=O)OC)C(=C[C@H](C3CCCC3)O[C@@H]2C)N(Cc2ccccc2)C1=O	none (no result: JMJD2C inh, HTRA1 inh)
CCOC(=O)N1CCN(S(=O)(=O)c2ccc(C(=O)NNc3nc4cc(C)cc(C)c4s3)cc2)CC1	HTRA1 inh 50 (no result: SIAE inh, PRMT1 inh, mABHD4 FP)
C#Cc1cccc(OC[C@@H](O)CN2CCC(C(O)(c3ccccc3)c3ccccc3)CC2)c1	none (no result: JMJD2C inh, HTRA1 inh)
COC(=O)[C@]12C[C@H](CC(=O)N3CCCC3)C(=O)N(Cc3ccc(Cl)cc3Cl)C1=C[C@H](C(C)(C)C)O[C@@H]2C	none (no result: JMJD2C inh, HTRA1 inh)
CCC(C)(C)C(=O)Nc1ncc(S(=O)(=O)c2ccc([N+](=O)[O-])cc2)s1	none
Cc1cn(CC(=O)NCCc2ccccn2)c(=O)[nH]c1=O	none (no result: JMJD2C inh)
O=C1Nc2c(Cl)cc(Cl)cc2C12Nc1ccccc1S2 (stereo not drawn)	PRMT1 inh 23 (no result: JMJD2C inh, HTRA1 inh)
O=C(O)/C(=C/c1ccco1)NC(=O)c1ccccc1	none
CN1C(=O)c2cccc3c(S(=O)(=O)NCc4ccco4)ccc1c23	PRMT1 inh 22
COc1ccccc1C1CC(c2cccs2)=Nc2ccccc2S1 (stereo not drawn)	PRMT1 inh 81
Oc1ccc(C2Nc3cccc4cccc(c34)N2)c(O)c1	SIAE inh 20, HTRA1 inh 42
CCOC(=O)N1CCN(S(=O)(=O)c2ccc(C(=O)NNc3nc4c(C)cc(C)cc4s3)cc2)CC1	none (no result: HTRA1 inh)
CC1CCCC(C)N1C(=O)COC(=O)/C=C/c1ccc(Br)o1 (stereo not drawn)	none
N#Cc1ccc(C(C(=O)NC2CCCCC2)n2c(=O)c(-c3ccco3)nc3ccccc32)cc1 (stereo not drawn)	PRMT1 inh 22 (no result: JMJD2C inh, HTRA1 inh)
Cc1ccc(NC(=S)N(CCN(C)C)Cc2cccs2)c(C)c1	PRMT1 inh 22
O=C(c1cc(-c2ccccc2)on1)N1CCC(Oc2cccnc2)CC1	none (no result: JMJD2C inh, HTRA1 inh)
CC(OC(=O)/C(C#N)=C/c1ccc(N(C)C)cc1)C(=O)N(C)c1ccccc1 (stereo not drawn)	none
COC(=O)[C@H]1C[C@@]2(c3ccccc3)c3ccccc3N[C@H]2N1	none (no result: JMJD2C inh, HTRA1 inh)
O=S1(=O)CCSC[C@@H](CN2CCOCC2)N1	none (no result: JMJD2C inh, HTRA1 inh)
CC(=O)c1cc(-c2cc(C(F)(F)F)cc(C(F)(F)F)c2)c(=O)n2c1CCC2	none (no result: JMJD2C inh, HTRA1 inh)
Nc1[nH]c(C(=O)c2ccccc2)c(-c2ccc([N+](=O)[O-])cc2)c1C(=O)NCCc1c[nH]c2ccccc12	none (no result: JMJD2C inh, HTRA1 inh)
Cc1ccccc1CN1CCCCC(NC(=O)c2cc(-c3ccccc3)no2)C1=O (stereo not drawn)	none (no result: JMJD2C inh, HTRA1 inh)
CN(C)c1ccc(CN(C(=O)/C=C/c2ccco2)C2CCS(=O)(=O)C2)cc1 (stereo not drawn)	none (no result: HTRA1 inh)
N=C(N)SCP(=O)(c1ccccc1)c1ccccc1	PRMT1 inh 68
CCN1CCSc2ccc(C(=O)NCc3cccc(F)c3)cc21	none
CCN(CC)CCN(C(=O)c1ccc2ncsc2c1)c1nc2cc3c(cc2s1)OCO3	PRMT1 inh 53
N=c1nc(-c2ccccc2)ccn1O	JMJD2C inh 53
CCc1ccc(S(=O)(=O)/N=C2\C=C(Nc3ccc(C(=O)O)cc3)C(=O)c3ccccc32)cc1	mABHD4 FP 54
COC(=O)C1=C(C)N(CCCC(=O)O)C(=O)NC1c1cc2c(cc1[N+](=O)[O-])OCO2 (stereo not drawn)	PRMT1 inh 27
O=C(CSc1cccc[n+]1[O-])Nc1cc2c(cc1Cl)C(=O)c1ccccc1C2=O	PRMT1 inh 23
N#Cc1ccc(-c2nc3ccc(Cl)cn3c2Cc2ccccc2)cc1	none (no result: JMJD2C inh, HTRA1 inh)
COc1ccc(NC(=O)N2CCC(N(C)CCC(C)C)CC2)cc1OC	none (no result: JMJD2C inh, HTRA1 inh)
NC(=O)c1c(NC(NC(=O)c2ccco2)C(=O)c2ccc(Cl)cc2)sc2c1CCCC2 (stereo not drawn)	PRMT1 inh 24
O=C(CSc1nnc(-c2ccccc2F)n1C1CC1)NC(=O)c1cccc([N+](=O)[O-])c1	none
COCCCNC(=O)c1cc2cc(Br)ccc2oc1=O	none (no result: JMJD2C inh)
COCO[C@@H]1CC(CO)=C[C@H]2OCO[C@H]21	none (no result: JMJD2C inh, HTRA1 inh)
C(#Cc1ccccc1)C[N+]1(CC#Cc2ccccc2)CCCC1	none
O=C(NCc1cccc2ccccc12)C1CCCN(c2nc3ccccc3o2)C1 (stereo not drawn)	none (no result: JMJD2C inh, HTRA1 inh)
COc1cccc(/C=C2\CC3(OC(=O)c4ccc(Cl)cc4)CCCN2C3)c1 (stereo not drawn)	none (no result: JMJD2C inh, HTRA1 inh)
COc1ccc(CNC(=O)c2nc(S(=O)(=O)Cc3ccccc3)ncc2Cl)cc1	none
C=CSc1sc(Cl)c(N2CCOCC2)c1[N+](=O)[O-]	none
C=C(CN(C)C)C(=O)c1ccc(C)cc1C	PRMT1 inh 23 (no result: JMJD2C inh)
COCCCNc1nc2c(c(=O)[nH]c(=O)n2C)n1CC(O)COc1ccccc1C (stereo not drawn)	SIAE inh 19
COc1ccc(-n2cc(CNCCc3cscn3)c(-c3ccccc3Cl)n2)cc1	JMJD2C inh 51 (no result: HTRA1 inh)

Assay outcomes (PubChem BioAssay)
